# HSP90 refold inh – HSP90 inhibitors, primary screen, cell lysate, luminescence; AID 1789, 2009; inhibition, % at 5.6 µM; Heat shock protein HSP 90 (rabbit reticulocyte lysate; luciferase refolding); Rabbit reticulocyte lysate, luciferase refolding luminescence, 3 h; 290,000 tested, 0.91% active;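 active means inhibition above the screen-wide mean plus 3 SD, computed separately per campaign, cut at about 16% in these data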;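 further: 0% = DMSO wells and 100% = 60 µM geldanamycin wells; inhibitors lower the luminescence because luciferase stays unfolded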
# Hsp70 activator – Hsp70 transcriptional activators, primary screen, cell-based, HeLa, Hsp70 promoter luciferase, luminescence, 10 µM. HeLa Hsp70 promoter luciferase reporter; scaled: vehicle 0, proteasome-inhibitor control 100%. activation, % at 10 µM. 200,000 tested, 0.04% active. AID 1203, 2008;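 active means activation above the mean across all tested compounds plus 3 SD, cutoff set per campaign, cut at about 5.5% in these data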;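 further: 100% = MG132 at 30 µM as the positive control and 0% = DMSO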
# HSF1 inhib – HSF1 inhibitors in luciferase reporter cells, primary screen, cell-based, NIH3T3, luminescence; AID 2098, 2009; NIH3T3-HGL HSE-luciferase, MG132-induced, luminescence 8 h; stronger effect = lower value; 300,000 tested, 0.77% active; activity change, negative = inhibition, % at 7.5 µM (by protocol);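 active means more than half of replicate wells show activity change below -50%, luminescence cut by over half; inconclusive means some wells, but at most half, below -50%; inactive means no replicate well below -50%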;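 further: luciferase reports HSF-1 transcriptional activity via heat shock element; 0% = median of DMSO wells and -100% = zero luminescence signal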
# HKDC1 inh – HKDC1 hexokinase inhibitors, primary screen, biochemical, fluorescence, uHTS; recombinant HKDC1, G6PDH/diaphorase resazurin coupled fluorescence; 340,000 tested, 0.16% active; inhibition, % at 20 µM; Q2TB90;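 active means inhibition above about 35% when tested at 20 µM, limit read from the data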;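 further: plate controls were DMSO wells with enzyme for no effect and DMSO wells lacking enzyme for full effect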
# Target sequence (Q2TB90 whole entry, looked up): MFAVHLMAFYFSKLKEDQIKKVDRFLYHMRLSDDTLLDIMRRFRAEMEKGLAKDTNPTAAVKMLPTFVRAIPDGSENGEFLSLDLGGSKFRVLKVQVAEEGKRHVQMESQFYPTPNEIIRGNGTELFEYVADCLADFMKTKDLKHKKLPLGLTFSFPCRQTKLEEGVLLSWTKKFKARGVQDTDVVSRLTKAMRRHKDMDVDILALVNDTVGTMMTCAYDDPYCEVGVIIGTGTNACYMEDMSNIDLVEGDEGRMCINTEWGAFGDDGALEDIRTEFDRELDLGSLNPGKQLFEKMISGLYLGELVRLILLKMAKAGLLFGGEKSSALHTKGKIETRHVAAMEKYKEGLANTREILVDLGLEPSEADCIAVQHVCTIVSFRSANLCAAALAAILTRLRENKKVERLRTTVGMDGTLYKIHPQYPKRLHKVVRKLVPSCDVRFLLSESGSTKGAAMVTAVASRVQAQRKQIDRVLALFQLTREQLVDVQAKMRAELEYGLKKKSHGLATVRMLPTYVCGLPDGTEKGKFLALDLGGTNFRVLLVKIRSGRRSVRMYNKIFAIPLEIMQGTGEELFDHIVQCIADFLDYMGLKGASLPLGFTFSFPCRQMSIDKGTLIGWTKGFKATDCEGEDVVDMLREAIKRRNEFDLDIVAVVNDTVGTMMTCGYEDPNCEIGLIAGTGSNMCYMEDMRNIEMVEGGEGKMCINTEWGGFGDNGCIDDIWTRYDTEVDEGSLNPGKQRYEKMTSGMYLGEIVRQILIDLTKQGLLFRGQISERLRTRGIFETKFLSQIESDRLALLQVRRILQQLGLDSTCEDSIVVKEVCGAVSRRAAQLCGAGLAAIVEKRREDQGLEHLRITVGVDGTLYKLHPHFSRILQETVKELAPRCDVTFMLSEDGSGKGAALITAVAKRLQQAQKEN
#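 Assay system: recombinant HKDC1 hexokinase; detection: coupled resazurin fluorescence, excitation 525 nm, emission 613 nm; benchmarks: DMSO-plus-enzyme-mix negative control, buffer-substituted positive control; compound dosing: single 20 µM dose; schedule: 90 min at room temperature in dark; also added: glucose plus 1 mM ATP as hexokinase substrates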
# HSF-1 act – HSF-1 activators, primary screen, NIH3T3-HGL cells, MG132 stress, luminescence, single point; activation, % at 9 µM; AID 504408, 2011; NIH3T3-HGL HSF-1 luciferase reporter, 8 h; 100% = twice DMSO control signal; 300,000 tested, 1.7% active;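 active means mean replicate activation of at least 50% with a set share of replicates each reaching 50%; inconclusive means only one of those two conditions met; inactive means mean below 50% and too few replicates reaching it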;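 further: 0% = median of the neutral control wells and 100% = twice that signal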
# TbHK1 inh – Trypanosoma brucei hexokinase 1 inhibitors, primary screen, biochemical, G6PDH-coupled NADH absorbance, MLSCN library; hexokinase 1 [Trypanosoma brucei]; recombinant TbHK1, G6PDH-coupled NADH A340; inhibition, % at 10 µM; 220,000 tested, 0.11% active;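 active means inhibition of 50% or more in the single-dose primary screen; inactive means inhibition below 50%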
# HSP90 inh confirm – HSP90 inhibitors, confirmation, cell lysate, luminescence; shares compounds with HSP90 refold inh; rabbit reticulocyte lysate, luciferase refolding luminescence, 3 h; inhibition, % at 5.9 µM; 2,300 tested, 64% active; in the data active means inhibition above about 18%;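 further: 0% = vehicle wells and 100% = reference inhibitor wells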
# luciferase ctr – firefly luciferase inhibitors, HSP90 counter-screen, confirmation, artefact control for HSP90 inhibitor project, biochemical, luminescence, triplicate; inhibition, % at 5.9 µM; purified native firefly luciferase; 2,300 tested, 48% active; shares compounds with HSP90 refold inh;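 active means inhibition above the mean inhibition of all tested sample wells plus 3 SD, cut at about 10% in these data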;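 further: 0% = DMSO with luciferase and 100% = wells lacking luciferase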
# * hit, by the source's call; ? = inconclusive; · = no result shown. The list is not random: actives were taken first. Their share in the collection is about 3.1%.
SMILES,HSP90 refold inh,Hsp70 activator,HSF1 inhib,HKDC1 inh,HSF-1 act,TbHK1 inh,HSP90 inh confirm,luciferase ctr
CCOC(=O)c1c(C)[nH]c(/C(C)=N/O)c1C,-3,0,-4,-4,12,5,·,·
COc1ccccc1CNC(=O)C1CCC(CNS(=O)(=O)c2ccc(C)cc2)CC1 (configuration not stated),0,·,-14,6,-7,·,·,·
O=C(Nc1ccccc1O)c1cc2cc(Br)ccc2oc1=O,17*,·,16,-3,33,·,-4,-16
COCCn1c(SCC(=O)NCC2CCCO2)nc2c(c1=O)SCC2 (configuration not stated),2,·,-3,1,1,·,·,·
O=C(Nc1cc2ccccc2oc1=O)c1ccccc1,25*,0,-20,-15,-6,-5,86*,74*
CCc1nnc(NC(=O)CSc2nc3c(cc2C#N)CCCC3)s1,25*,0,5,2,11,2,2,-4
Cc1csc(NC(=O)c2cccc(S(=O)(=O)N3CCCCC3)c2)n1,0,0,-1,5,10,-11,·,·
CC(=O)Nc1ccc(C(=O)CN2C(=O)CSC2=O)cc1,0,·,-6,-4,5,·,·,·
CCOC(=O)CNC(=O)c1sc(NC(=O)c2ccccc2F)nc1C,70*,0,4,-12,17,18,74*,12*
CC(CCN1CCC(CN2C(=O)C(=O)NC[C@@H]2Cc2ccccc2)CC1)c1ccccc1 (some centres not stated),·,·,·,1,·,·,·,·
COc1ccccc1NC(=O)CSc1nc2ccccc2cc1Cc1ccccc1,31*,0,5,-2,11,-1,24*,-12
CC(C)c1ccc(-c2nc3ccccc3s2)cc1,84*,·,-91*,-3,-92,-6,98*,94*
N/C(=N\OC(=O)/C=C/c1ccccc1Cl)c1ccccn1,28*,0,-10,10,-23,-2,55*,57*
COc1ccc(-c2cc(C(=O)N3CCCC3)no2)cc1,39*,·,-1,-7,24,·,57*,42*
CCOC(=O)N/N=C/c1cn(CCCOc2ccc(C)cc2)c2ccccc12,18*,0,8,-1,4,-5,9,-7
Cc1ccccc1NC1=C/C(=N\S(=O)(=O)c2cccs2)c2ccccc2C1=O,35*,0,-95*,63*,-95,-7,91*,-2
O=C(Nc1nc2ccccc2[nH]1)c1ccccc1,17*,0,-1,4,32,-14,57*,39*
COc1ccccc1OCc1ccc(C(=O)N(C)c2ccccc2)o1,32*,·,2,1,19,·,4,-2
COc1ccc(-c2noc(CN3CCN(C(=O)c4cccs4)CC3)n2)c(OC)c1OC,0,·,1,-6,10,·,·,·
O=C(Nc1nc2ccccc2[nH]1)c1ccc(Cl)cc1,46*,·,23,-1,39,·,65*,58*
c1ccc(Cn2cc(-c3ccccc3)cn2)cc1,·,·,·,0,·,·,·,·
CC(=O)c1sc(-c2ccc(Cl)cc2)cc1N,18*,·,4,3,7,-9,-6,-19
O=C(Nc1ccc2c(c1)OCCO2)c1cccc(C(=O)Nc2ccc3c(c2)OCCO3)c1,-2,·,20,-3,40,·,·,·
O=C(CSc1cn(CCNC(=O)c2ccccc2)c2ccccc12)NCc1ccco1,28*,0,2,-10,9,-6,25*,-8
COc1ccc(C(=O)O/N=C(\N)c2ccccc2)c(OC)c1,51*,0,-40,-5,-49,-2,37*,26*
SMILES,HSP90 refold inh,Hsp70 activator,HSF1 inhib,HKDC1 inh,HSF-1 act,TbHK1 inh,HSP90 inh confirm,luciferase ctr
O=C1c2ccccc2NC(c2ccc3c(c2)OCCO3)N1c1ccc2c(c1)OCCO2 (configuration not stated),22*,0,8,-10,11,-7,17*,3
Cc1cnc(C(=O)OCC(=O)NCc2ccc(Cl)cc2)cn1,·,·,·,0,·,·,·,·
CC(C)c1ccc(OCc2ccc(C(=O)O)o2)cc1,94*,·,·,-1,·,-4,94*,80*
O=C(NNC(=S)NC(=O)c1ccccc1[N+](=O)[O-])c1ccccc1Cl,-6,0,-16,-5,-21,17,·,·
O=C(Nc1ccc2nc3n(c(=O)c2c1)CCCCC3)c1c(F)ccc([N+](=O)[O-])c1F,24*,·,-3,32,-7,·,6,3
O=C(Nc1ccc2ccccc2c1)c1ccc(Cl)cc1,23*,·,-7,-2,-3,·,37*,17*
O=C(Nc1ccc2c(c1)nc1n2CCSC1)c1ccco1,35*,0,7,2,30,-2,45*,20*
Cc1nc(SCc2cccc(C(=O)O)c2)nc2c1CCCC2,18*,0,-27,-1,-33,-1,47*,18*
COc1cccc(/C=N/Nc2ncnc(Cl)c2N)c1O,2,0,-4,15,18,35,·,·
CC(=O)CSc1nnc(-c2ccc3c(c2)OCO3)o1,18*,0,2,-4,0,-4,37*,5
CN(C)CC1CCCCC1OC(=O)c1ccc(S(=O)(=O)N(C)c2ccccc2)cc1 (configuration not stated),2,·,-2,-2,-9,·,·,·
Cc1nc(N)sc1-c1csc(Nc2ccccc2)n1,26*,0,-4,-11,-3,1,-5,-16
COc1ccc(C(=O)CC(=O)c2ccccc2O)cc1,-2,·,20,-7,28,·,·,·
CC1(C(=O)Nc2nc3ccccc3s2)CC1(Br)Br (configuration not stated),-4,·,9,11,20,·,·,·
C/C(CC(=O)Nc1ccc(Cl)cc1C(F)(F)F)=N\NC(=O)c1ccccn1,6,·,27,3,29,·,·,·
O=C(O)c1ccc(N/N=C/c2ccc(OC(=O)c3ccccc3Cl)cc2)cc1,36*,0,-55*,9,-56,-40,88*,7
CCc1ccc(-c2cc(C(=O)Nn3cnnc3)c3ccccc3n2)cc1,30*,-1,-24,-1,-33,-12,56*,30*
CCN1C(=O)[C@H]2[C@H]3CN=C(SCc4ccc(C)cc4)N3[C@@](Cc3ccccc3)(C(=O)OC)[C@H]2C1=O,·,·,·,-2,·,·,·,·
